Source: PubChem BioAssay AID463141 (The Scripps Research Institute Molecular Screening Center, 2010)
About 350 (0.11%) of roughly 330,000 compounds were called active.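 The calls were made as follows: active = activation above the mean of all tested compounds plus 3 SD (cut at about 21% in these data); inactive = the rest.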 Shown is part of a subset that was picked to be rich in actives.

biological target: Caspase-3 (Homo sapiens) (UniProt P42574); test: procaspase-3 enzyme activation – biochemical, absorbance, PC-3 D3A mutant, single concentration, primary screen (AID 463141); details: recombinant procaspase-3 D3A, Ac-DEVD-pNA absorbance 405 nm; at 8.5 µM; hits give high values;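 also: 0% = DMSO alone and 100% = DMSO wells spiked with extra 5 µM PC-3 D3A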
Summary of the method: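 assay system = Procaspase-3 D3A mutant | signal = absorbance at 405 nm, 0 and 120 min | times = 1 h preincubation plus 2 h reaction at 25 °C | repeats = single replicate | read-out = % activation between DMSO and enzyme-spiked controls | medium = Zinc-free HEPES saline buffer with Triton X-100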

Chain of Caspase-3 (Homo sapiens) (P42574 whole entry D9A/D28A/D175A): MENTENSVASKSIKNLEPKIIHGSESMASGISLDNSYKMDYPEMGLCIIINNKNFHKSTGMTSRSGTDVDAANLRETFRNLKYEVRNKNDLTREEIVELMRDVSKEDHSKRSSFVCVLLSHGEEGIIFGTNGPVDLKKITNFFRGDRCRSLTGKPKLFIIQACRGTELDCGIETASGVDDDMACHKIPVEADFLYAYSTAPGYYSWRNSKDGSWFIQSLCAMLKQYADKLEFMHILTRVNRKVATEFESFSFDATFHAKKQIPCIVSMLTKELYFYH

activation, active:
COc1ccc(CCNC(=O)COC(=O)c2ccc[nH]c2=O)cc1 23.9%
COc1ccc(/C=N/Nc2nc3ccccc3c(=O)[nH]2)cc1 30.4%
Cc1nn(C)cc1CNC(=O)Nc1ccc(Cl)cc1 31.2%
CC1(C)Cc2c(C#N)c(SCc3nc4ccccc4[nH]3)nc(N3CCOCC3)c2CO1 30.9%
COc1ccccc1N=Cc1c(O)c2ccccc2oc1=O 26.5%
COc1ccccc1NS(=O)(=O)c1ccc(C(=O)N2CCN(c3ccccc3O)CC2)cc1 21.8%

activation, inactive:
COC(=O)C(C(=O)Nc1cccc(Cl)c1C)C1CCCC1 (centres undefined) 1.15%
COc1ccc(C)cc1NC(=O)NCc1ccccn1 -10.4%
Cn1nc([N+](=O)[O-])nc1Sc1ccc(C(C)(C)C)cc1 -0.3%
CC(=O)Oc1ccccc1C1=NN(C(C)=O)C(c2ccccc2)C1 (centres undefined) 1.13%
CCN(CC)S(=O)(=O)c1ccc(Cl)c(C(=O)NC(C)C(c2cccs2)N2CCCC2)c1 (centres undefined) 0.02%
COc1ccc(OC)c(Nc2nc3ccccc3n3cnnc23)c1 -2.95%
COc1cccc(-c2cc3nc4c(c(N5CCC6(CC5)OCCO6)n3n2)CCCC4)c1 5.55%
CSc1ccc(/C=C/C(=O)NC23CC4CC(CC(C4)C2)C3)cc1 2.05%
Cc1cc(C)n(-c2nc(O)cc(=O)[nH]2)n1 13.4%
CCC(C)(C)NC(=O)C(c1ccccn1)N(C(=O)c1csnn1)c1ccccc1 (centres undefined) 2.32%
Cn1cnc([N+](=O)[O-])c1Sc1n[nH]c(N)n1 6.6%
COc1ccc(C2CC(c3cccs3)=NN2c2ccccc2)cc1 (centres undefined) -24.6%
COc1ccccc1/C=C/C=N/n1c(-c2ccc(Cl)cc2Cl)n[nH]c1=S -14.5%
COC(=O)c1ccc(CNC(=O)C2CCC(=O)N(Cc3ccccn3)C2)cc1 (centres undefined) 4.62%
O=C1c2ccccc2C(O)N1Cc1ccccc1Cl (centres undefined) -2.13%
O=C(NC1(C(F)(F)F)N=C2SCCN2C1=O)c1ccco1 (centres undefined) 1.41%
C=CCNc1nc(Nc2ccc(Cl)cc2)nc(OC)n1 3.18%
COc1ccc(OC)c(/C=N/NC(=O)c2ccc[n+](CC(=O)c3ccccc3)c2)c1 -2.7%
O=C(CSC1=NS(=O)(=O)c2cc(F)ccc2N1)Nc1ccccc1F -6.67%
O=C(Nc1cccc2ccccc12)c1onc2c1CCCC2 2.73%
O=C(Nc1ccccc1Cl)/C(Cl)=C(\Cl)S(=O)c1ccccc1 (centres undefined) -26.7%
COc1ccc(/C=N/Nc2nc(-c3ccc(C)cc3)c(C#N)c(=O)[nH]2)cc1 8.75%
COc1ccc(CNC(=O)c2ccc(NS(=O)(=O)c3ccc4[nH]c(=O)[nH]c4c3)cc2)cc1OC -5.34%
CC(OC(=O)c1ccc2noc(-c3ccccc3)c2c1)C(N)=O (centres undefined) -2.76%
COc1cccc(NC(=S)C(C#N)=C2N(C)c3ccccc3N2C)c1 0.38%
COc1cc(C(=O)NC2CCN(Cc3ccccc3)CC2)cc(Cl)c1OC(C)C 4.82%
CCCc1cc(=O)[nH]c(SCC(=O)Nc2ccc(C(=O)Nc3ccccc3OC)cc2)n1 0.24%
COc1cc(NC(=O)c2ccc(-c3csc(C)n3)cc2)c(OC)cc1Cl 3.93%
O=C(NCc1ccccc1)[C@@H]1CSC2c3ccccc3C(=O)N21 (some centres undefined) 5.1%
COc1ccc(S(=O)(=O)Nc2ccccc2C(=O)N2CCCC2)cc1C 9.9%
CC(=O)c1ccc(NC(=O)C(C)N(C)CC(=O)Nc2ccccc2Cl)cc1 (centres undefined) -3.65%
O=C(CCN1CCN(C/C=C/c2ccccc2)CC1)Nc1ccccc1Cl 8.05%
N#Cc1c(NCCO)ccc([N+](=O)[O-])c1NCCO 3.1%
CC1=C(C(=O)OC(C)(C)C)C(c2ccc(Br)cc2)NC(=O)N1CCCC(=O)O (centres undefined) 1.2%
CC1CCCN(S(=O)(=O)c2ccc(N(C(=O)c3cnccn3)C(C(=O)NC3CCCCC3)c3cccs3)cc2)C1 (centres undefined) 3.94%
COC(=O)c1cc(NC(=O)CN2CCC(C(N)=O)(N3CCCCC3)CC2)cc(C(=O)OC)c1 12.7%
COc1ccccc1C(=O)N1CCN=C1SCc1cccnc1 -6.62%
ONC(=Nc1ccc(Cl)cc1)c1ccccc1Cl 4.43%
O=S(=O)(O)Oc1c[nH]c2ccccc12 4.41%
Cc1ccccc1CSCCNC(=O)c1ccc(N(C)S(=O)(=O)c2ccccc2)cc1 -1.26%
CC1CCN(C(=S)NC2CC3CCC2C3)CC1 (centres undefined) -7.41%
NC(=O)c1nsc(C(=O)N(CCCN2CCOCC2)C(C(=O)NC2CCCCC2)c2ccc(Cl)cc2)c1N (centres undefined) -8.01%
CCCN1C2=C(C(=O)CCC2)C(c2ccc(O)c(Br)c2)C2=C1CCCC2=O -10.1%
O=C(CSCc1ccccc1Cl)NNC(=O)c1ccccc1 -5.37%
CN(C)c1ccc2c(=O)[nH][nH]c(=O)c2c1 10.1%
O=C(COC(=O)c1cccc(Cl)c1)NC(=O)NCc1ccccc1 7.09%
CC(C)COP(=O)(c1ccc(N(C)C)cc1)C(Nc1ccccc1)c1cccnc1 (centres undefined) 5.66%
COC(=O)c1nc2n(n1)C(c1ccc([N+](=O)[O-])cc1)C(C(=O)Nc1ccc(Cl)cc1)=C(C)N2 (centres undefined) 3.68%
CCOc1ccc2nc(NCCNC(=O)C(C)(C)C)c(C)cc2c1 -11.1%
COc1ccc(NS(=O)(=O)c2ccc(C)c(C(=O)N(C)Cc3ccc(OC)cc3OC)c2)cc1 10.5%
O=C(NCc1cccnc1)Nc1cccc(NC(=O)NCc2cccnc2)c1F 2.89%
C=CCn1c(SCc2nnc(-c3ccccc3)o2)nnc1C(O)c1ccccc1 (centres undefined) -1.35%
NC(=O)c1ccccc1N=Cc1ccc2ccccc2c1 9.74%
CCOC(=O)C1=CN(Cc2ccc(Br)cc2)S(=O)(=O)NC1C (centres undefined) -3.39%
O=C(Cn1nc(C(=O)O)c2ccccc2c1=O)Nc1ccc(F)cc1 2.68%
COC(=O)Cc1c(C)c2ccc(OCC(=O)NCc3ccc4c(c3)OCO4)cc2oc1=O 0.37%
CC(C)C[C@H](NC(=O)[C@@H]1O[C@H]1C(=O)O)C(=O)NCCCCN=C(N)N 2.62%
CCOc1ccccc1NC(=O)C1CCCN(S(=O)(=O)c2ccccc2)C1 (centres undefined) 2.37%
COc1cc(CN2CCN(Cc3ccc(C)cc3)CC2)c([N+](=O)[O-])cc1OC 8.01%
CC(C)OCCCNC(=O)CN1C(=O)/C(=C/c2ccccc2F)Oc2ccccc21 -1.27%
O=C(CN1CCC(O)(c2cccc(C(F)(F)F)c2)CC1)NCCc1ccccc1 2.72%
COc1ccc(CSc2nc(N3CCOCC3)c3c(c2C#N)CC(C)(C)OC3)cc1 -2.72%
CCCC(=O)Nc1nc2ccc(NC(=O)c3c(F)c(F)c(OC)c(F)c3F)cc2s1 8.06%
Cc1cc(C)c2c(-n3cccc3)c(C(=O)NNS(=O)(=O)c3ccc(F)cc3)sc2n1 -8.55%
O=C(NCc1cccs1)C(=O)NCC1OCCCN1S(=O)(=O)c1ccc(F)cc1 (centres undefined) 1.51%
COC(=O)C1=C(C)N(C(C)c2ccccc2)C(=O)/C1=C\c1ccco1 (centres undefined) 1.04%
O=C(CCNc1n[nH]c(=O)[nH]c1=O)N/N=C\c1ccc(Br)cc1 -3.48%
O=C(Nc1ccccc1-c1nnn(CC(=O)N2CCCc3ccccc32)n1)c1cccc(Cl)c1 0.94%
Cc1ccc(NC(=O)Nc2cc(-c3ccccc3)nn2C)cc1Cl -13.2%
COc1ccc(CCNC(=O)COC(=O)c2cc(=O)c3ccccc3o2)cc1 -1.38%
CCN1CCN(C(=O)C2(NC(=O)Nc3cccc(F)c3)CCCCC2)CC1 -1.86%
COc1cc(CNCc2cccs2)cc(Br)c1OC 2.29%
COc1ccc2c(c1)c(=O)c(C(=O)c1ccc(Cl)cc1)cn2CC(=O)Nc1ccc(F)cc1 2.32%
Cc1cccc(N=Nc2c(O)[nH]c3ccc(F)cc23)c1 12.6%
CSc1nsc(SC)c1NC(=O)OC1CCCCC1 -22.8%
COc1ccccc1CN(C)c1nnnn1-c1ccccc1 9.63%
C[C@@H]1CN([C@H](C)CO)C(=O)c2cc(NC(=O)NC3CCCCC3)ccc2O[C@H]1CN(C)S(C)(=O)=O -10.4%
COc1ccccc1N1CCN(C(=O)c2cn(-c3ccccc3)nc2-c2cccnc2)CC1 -2.98%
CCN(Cc1ccccc1)S(=O)(=O)c1cc(C(=O)O)ccc1OC 5.66%
O=C(CCCn1c(=O)c2sccc2n(CC(=O)NCC2CCCO2)c1=O)NCc1ccco1 (centres undefined) 3.97%
CC(=O)Nc1ccc(NC(=O)C(C)OC(=O)c2ccccc2C(=O)c2ccc(Cl)c([N+](=O)[O-])c2)cc1 (centres undefined) -0.74%
CN(CC1CCCO1)S(=O)(=O)c1ccc(C(=O)Nc2ccc(F)cc2)cc1 (centres undefined) -2.76%
O=[N+]([O-])c1ccc(C=Nc2ccc(Cl)cc2Cl)s1 6.25%
